Test [1] concerns the target Small conductance calcium-activated potassium channel protein 3 (Rattus norvegicus, UniProt P70605). Briefly: Inhibition of KCa2.3 in Sprague-Dawley rat superior cervical ganglion neurons assessed as inhibition of afterhyperpolarization by electrophysiological assay. The method in brief:
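Afterhyperpolarization (AHP) recorded from rat sympathetic ganglion neurons. The reported value is the concentration giving a 50% reduction in AHP amplitude.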

In test [2] the target is Small conductance calcium-activated potassium channel protein 3 (Rattus norvegicus) (UniProt P70605). In words: Inhibition of KCa2.3 in Sprague-Dawley rat superior cervical ganglion neurons assessed as inhibition of afterhyperpolarization by electrophysiological assay relative to dequalinium. In outline:
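AHP recorded from rat sympathetic ganglion neurons. The equi-effective molar ratio is the concentration giving 50% AHP inhibition relative to that of dequalinium, used as the comparator instead of UCL 1848.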

For test [3] the target is unchanged. Briefly: Inhibition of KCa2.3 in Sprague-Dawley rat superior cervical ganglion neurons assessed as inhibition of afterhyperpolarization by electrophysiological assay relative to UCL1848. In outline: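 AHP recorded from rat sympathetic ganglion neurons. The equi-effective molar ratio is the test-compound concentration giving 50% AHP inhibition divided by the UCL 1848 concentration giving 50% inhibition, both measured in the same experiment. Each compound was tested on 3–5 neurons.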

Sequence of Small conductance calcium-activated potassium channel protein 3 (Rattus norvegicus) (P70605 whole entry): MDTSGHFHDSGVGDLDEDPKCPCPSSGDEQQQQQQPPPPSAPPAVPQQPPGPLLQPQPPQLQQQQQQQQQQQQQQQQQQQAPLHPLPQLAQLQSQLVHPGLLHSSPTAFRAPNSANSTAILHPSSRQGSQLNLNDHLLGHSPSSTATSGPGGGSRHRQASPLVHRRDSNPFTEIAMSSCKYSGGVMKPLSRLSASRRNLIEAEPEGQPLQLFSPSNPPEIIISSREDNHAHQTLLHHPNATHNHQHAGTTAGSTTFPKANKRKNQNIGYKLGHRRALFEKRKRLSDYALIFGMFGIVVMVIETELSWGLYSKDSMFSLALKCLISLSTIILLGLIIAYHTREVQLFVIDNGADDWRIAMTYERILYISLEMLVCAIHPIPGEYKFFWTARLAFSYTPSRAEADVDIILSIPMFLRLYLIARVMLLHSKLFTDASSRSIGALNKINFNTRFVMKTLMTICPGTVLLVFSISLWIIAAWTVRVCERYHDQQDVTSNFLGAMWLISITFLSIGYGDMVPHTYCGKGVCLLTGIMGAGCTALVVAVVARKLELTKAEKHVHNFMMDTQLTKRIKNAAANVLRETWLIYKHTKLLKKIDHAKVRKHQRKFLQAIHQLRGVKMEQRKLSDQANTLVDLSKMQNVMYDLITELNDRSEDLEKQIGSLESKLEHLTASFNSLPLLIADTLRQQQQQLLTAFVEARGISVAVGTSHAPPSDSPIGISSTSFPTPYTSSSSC
Sequence of Small conductance calcium-activated potassium channel protein 3 (P70605 whole entry): as above

With `CN1CCCCCN(C)c2cc[n+](c3ccccc23)CCCCC[n+]2ccc1c1ccccc12`, the IC50 – broadly, the concentration that inhibits the measured activity by half – in test [1] came to 124 nM. In addition, the EMR in test [2] is 0.14; in test [3], 47.

The values are drawn from ChEMBL document CHEMBL2390924, “Further studies on bis-charged tetraazacyclophanes as potent inhibitors of small conductance Ca(2+)-activated K+ channels” (Eur J Med Chem, 2013).
